Data taken from article PMC4966677 (ACS infectious diseases, 2015).
“And” between values parts separate entries of the source, which are not always exact repeats. Equal entries are not always repeated.

What was measured:
[1] = system: Human PTP panel: PTP1B, TC-PTP, SHP1, SHP2, FAp1, Lyp, Meg2, HePTP, laforin, VHX, VHR, LMWPTP, Cdc14A, PTPα, LAR, CD45, PTPRG; assay: Human PTP panel selectivity, pNPP assay; type: biochemical
In short: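 Each PTP expressed in and purified from E. coli, used at 5 nM final. The reaction is started by adding enzyme to pNPP, set at that PTP's Km, plus varying test compound concentrations. It is stopped after 15 min with 5N NaOH. p-Nitrophenol is read at 405 nm, corrected with a no-enzyme control. IC50 is fit to AI/A0 = IC50/(IC50+[I]).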

M. tuberculosis H37Rv = assay: Microplate Alamar Blue assay; type: cell-based, Mycobacterium tuberculosis; details: for In vitro anti-Mtb activity MABA-MIC H37Rv: Minimum Inhibitory Concentration, strain H37Rv; for Activity in standard MIC assay (in words): strain not given
M. tuberculosis Erdman = assay: Microplate Alamar Blue assay; type: cell-based, Mycobacterium tuberculosis; details: Minimum Inhibitory Concentration, strain Erdman
Mtb-infected macrophages = assay: Growth inhibition of Mtb in IFN-γ-activated J774 macrophages; type: cell-based, Mycobacterium tuberculosis; details: read-out: In vitro anti-Mtb activity, Mtb-infected macrophages (IC90); IC90 in macrophages activated with γ-interferon
[2] = Oral pharmacokinetics in guinea pig plasma; type: in vivo; details: for AUCALL / CMAX / Clearance / Half-life / TMAX / VD (Volume of distribution): oral; for Oral bioavailability (in words): guinea pigs, oral dosing
Mtb H37Rv = assay: Chronic TB infection model in guinea pigs, lung CFU; type: in vivo; details: added to the standard regimen HRZ, guinea pig lungs, after 6 weeks of treatment
[3] = Tolerability in guinea pigs during the efficacy study; type: in vivo, guinea pig; details: L01-Z08 20 mg/kg and L335-M34 50 mg/kg once daily alone or in combination for 6 weeks
mPTPA = mPTPA (Mycobacterium tuberculosis, UniProt P9WIA1)
Chain of mPTPA (P9WIA1 whole entry): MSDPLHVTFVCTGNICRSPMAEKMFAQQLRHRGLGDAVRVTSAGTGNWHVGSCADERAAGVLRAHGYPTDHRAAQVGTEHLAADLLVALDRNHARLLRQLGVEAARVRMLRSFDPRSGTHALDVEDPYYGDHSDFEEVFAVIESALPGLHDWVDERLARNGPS

mPTPB = mPTPB (Mycobacterium tuberculosis, UniProt I6WXK4)
Chain of mPTPB (I6WXK4 whole entry, looked up): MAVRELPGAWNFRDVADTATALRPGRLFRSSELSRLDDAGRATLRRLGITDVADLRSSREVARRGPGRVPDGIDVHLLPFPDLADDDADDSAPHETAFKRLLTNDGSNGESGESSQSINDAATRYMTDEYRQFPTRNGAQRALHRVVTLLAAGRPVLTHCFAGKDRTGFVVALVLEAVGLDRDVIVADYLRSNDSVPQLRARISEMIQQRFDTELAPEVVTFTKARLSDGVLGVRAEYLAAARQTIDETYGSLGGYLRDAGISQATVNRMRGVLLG

[4] = guinea pig, Co-admin: L335M34 50 mg/kg and L01Z08 20 mg/kg together
[5] = guinea pig, Single (given alone), L335M34 50 mg/kg, L01Z08 20 mg/kg

With `Cc1c(Br)cc(NC(=O)CS(=O)(=O)O)cc1Br` [Compound L335-M34] the “Activity against a panel of human PTPs” value ([1]; at concentrations below 3 μM) was “no significant activity”, the “Fold selectivity vs. PTP panel” value ([1]; panel of 17 human PTPs) was over 20 fold and the “In vitro anti-Mtb activity MABA-MIC H37Rv” value (M. tuberculosis H37Rv) was >10 >10 uM. The “Activity in standard MIC assay (in words)” value (M. tuberculosis H37Rv) was “devoid of activity”, the “In vitro anti-Mtb activity MABA-MIC Erdman” value (M. tuberculosis Erdman) was >10 >10 uM and the IC90 (Mtb-infected macrophages) was 1380 nM. The AUCALL [2, 4] was 52752.61 ng·h/mL, the CMAX [2, 4] was 7064.956 ng/mL and the Clearance [2, 4] was 15.8339 mL/min/kg. For the same compound, the Half-life [2, 4] was 4.16 h, the TMAX [2, 4] was 2.5 h and the “VD (Volume of distribution)” value [2, 4] was 5702.19. The AUCALL [2, 5] was 54406.61 ng·h/mL, the CMAX [2, 5] was 5142.47 ng/mL and the Clearance [2, 5] was 15.291 mL/min/kg. For the same compound, the Half-life [2, 5] was 5.197 h, the TMAX [2, 5] was 2.5 h and the “VD (Volume of distribution)” value [2, 5] was 6878.467. The “Time plasma concentration stays 10-fold in excess of biochemical IC50” value ([2]; guinea pig, single oral dose, L335-M34 50 mg/kg, L01-Z08 20 mg/kg) was 12–14 hours and 12–24 hours, the “Oral bioavailability (in words)” value [2] was “good oral bioavailability” and the “Further reduction of mean lung CFU relative to HRZ” value (Mtb H37Rv) was 0.17 log10. The Signs of toxicity [3] was “no overt signs of toxicity”, the “Mode of mPTPA inhibition” value (mPTPA) was “reversible and competitive inhibitor” and the IC50 (mPTPA; read-out: Biochemical potency against target (IC50, nM) mPTPA, pH 7) was 160 nM. For the same compound, the Ki (mPTPA; read-out: Ki for mPTPA) was 56 ± 2 nM, the “Activity against mPTPB” value (mPTPB) was “no significant activity” and the “Fold selectivity vs. mPTPA/B (mPTPA inhibitor over mPTPB)” value (mPTPB) was over 20 fold. The IC50 (mPTPB; read-out: Biochemical potency against target (IC50, nM) mPTPB, pH 7) was over 3200 nM.

With `O=C(O)c1cc2c(C#Cc3cccc(C(F)(F)F)c3)c(-c3ccccc3)oc2cc1O` [Compound L01-Z08] the “In vitro anti-Mtb activity MABA-MIC H37Rv” value (M. tuberculosis H37Rv) was >10 >10 uM, the “Activity in standard MIC assay (in words)” value (M. tuberculosis H37Rv) was “inactive” and the “In vitro anti-Mtb activity MABA-MIC Erdman” value (M. tuberculosis Erdman) was >10 >10 uM. The IC90 (Mtb-infected macrophages) was under 5000 nM, the AUCALL [2, 4] was 28161.76 ng·h/mL and the CMAX [2, 4] was 3059.668 ng/mL. It also gave a Clearance [2, 4] of 11.6927 mL/min/kg, a Half-life [2, 4] of 6.141 h and a TMAX [2, 4] of 1.587 h. The “VD (Volume of distribution)” value [2, 4] was 6215.132, the AUCALL [2, 5] was 13166.89 ng·h/mL and the CMAX [2, 5] was 1870.43 ng/mL. The Clearance [2, 5] was 25.3079 mL/min/kg, the Half-life [2, 5] was 5.512 h and the TMAX [2, 5] was 1.587 h. For the same compound, the “VD (Volume of distribution)” value [2, 5] was 12074.939, the “Oral bioavailability (in words)” value [2] was “good oral bioavailability” and the Signs of toxicity [3] was “no overt signs of toxicity”.
